# Screens: PubChem BioAssay, several laboratories
# IMP-1 inh: IMP-1 metallo-beta-lactamase inhibitors, primary screen, biochemical, epi-absorbance readout, Pseudomonas aeruginosa enzyme | metallo-beta-lactamase IMP-1 (Pseudomonas aeruginosa) | purified IMP-1, nitrocefin hydrolysis, epi-absorbance fluorescence | inhibition, % at 5.6 µM | hit rate 0.45% among 290,000 | AID 1556, 2009;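 active = inhibition above the mean plus 3 SD of all compounds in the same screening run, cut at about 4.5% in these data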;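 note: 0% = IMP-1 with DMSO and 100% = DMSO wells lacking enzyme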
#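 Assay system: purified recombinant IMP-1 beta-lactamase. Input: IMP-1 0.2 nM before substrate addition. Buffer or medium: Zinc- and detergent-supplemented HEPES buffer, pH 7.1. Schedule: 25 °C, 15 min preincubation, 25 min reaction. Signal: Epi-absorbance fluorescence, 480 nm excitation, 530 nm emission. Evaluation: percent inhibition from optical density relative to buffer-blank wells.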
# SUMO HTRF inh: inhibitors of in vitro SUMOylation cascade, primary screen, biochemical, HTRF, uHTS. HTRF SUMOylation assay, SAE1/SAE2 + UBC9. inhibition, % at 35 µM. hit rate 0.36% among 290,000. AID 2006, 2009; in the data active = inhibition above about 50%, passing the limit was not always enough
# CTSL1 counter: Fasciola hepatica cathepsin L1 inhibitors, primary screen, counter-screen for PFM18AAP inhibitor project, biochemical, QFRET, fluorogenic peptide substrate; inhibition, % at 5.96 µM; hit rate 0.49% among 300,000; recombinant F. hepatica cathepsin L1, Z-Leu-Arg-MCA fluorescence;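 active = inhibition above the mean of all tested compounds plus 3 SD, set per screening campaign, cut at about 17% in these data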;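 note: 0% = plate median of test compound wells and 100% = 1 µM Z-Phe-Ala-diazomethylketone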
# pCIP destab: p/CIP-EGFP fusion destabilizers, primary screen, fluorescence, F442A cells; Q05BA5; hit rate 0.01% among 290,000; 16 h; AID 1984, 2009; decrease of EGFP signal, % at 10 µM;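 active = EGFP signal decrease of at least 30% at 10 µM or well 3 SD below plate mean, unless failing retest; inactive = the rest, including hits failing retest or dose response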
# T cell HTS: modulators of CD8 T cell-vesicle binding, primary screen, mouse 2C CD8+ T cells, flow cytometry; 2C CD8+ T cell-vesicle binding; hits give low values; response (vesicle binding), % at 7 µM; hit rate 0.068% among 330,000;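 active = response, share of CD8 T cells binding vesicles, and their 90th percentile fluorescence all below set limits, cut at about 80% in these data, passing the limit was not always enough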;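 note: values below 100% mean blocked vesicle binding to the CD8+ T cells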
#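 System: murine 2C transgenic CD8+ T lymphocytes; also added: QL9-loaded Drosophila micro-vesicles; times: binding 1.5 h at 37 °C; measured by: flow cytometry, PE anti-B7-1 (FL2) versus Alexa647 anti-CD8 (FL8), PFA-fixed; control set: Peptide-free naked vesicles (low) and QL9 vesicles with 0.7% DMSO vehicle (high)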
# VIM-2 inh: VIM-2 metallo-beta-lactamase inhibitors, primary screen, biochemical, epi-absorbance readout, Pseudomonas aeruginosa enzyme | purified VIM-2, nitrocefin hydrolysis, epi-absorbance fluorescence | inhibition, % at 5.6 µM | hit rate 0.89% among 290,000 | AID 1527, 2009;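 active = inhibition above the mean of all tested compounds plus 3 SD, cutoff set per screening run, cut at about 7.5% in these data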;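 note: red hydrolysis product quenches plate fluorescence so inhibitors raise well fluorescence; 0% = enzyme with DMSO and 100% = DMSO without enzyme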
# VIM-2 inh confirm: P. aeruginosa VIM-2 enzyme inhibition – biochemical, epi-absorbance, HTS, confirmation; shares compounds with IMP-1 inh; purified VIM-2 enzyme, nitrocefin absorbance; inhibition, % at 5.6 µM; hit rate 73% among 200; in the data active = inhibition above about 8%;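 note: 0% = enzyme with vehicle and 100% = no enzyme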
# TEM-1 counter: Serine beta-lactamase TEM-1 inhibition, biochemical epi-absorbance counter-screen for IMP-1/VIM-2 inhibitor program | hit rate 50% among 200 | AID 2184, 2009 | shares compounds with IMP-1 inh | inhibition, % at 5.6 µM | TEM-1 beta-lactamase, nitrocefin absorbance inhibition; in the data active = inhibition above about 0.66%
# IMP-1 inh conf: IMP-1 metallo-beta-lactamase inhibitors, confirmation, biochemical, epi-absorbance, hits shared with VIM-2 screen; shares compounds with IMP-1 inh; purified IMP-1 enzyme, absorbance substrate hydrolysis; inhibition, % at 5.6 µM; hit rate 60% among 200; in the data active = inhibition above about 4.9%;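 note: 0% = enzyme with vehicle and 100% = vehicle without enzyme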
# Numbers without * were called inactive; . = no result shown. Rows were chosen to be rich in hits. Some 1.9% of all compounds tested hit in one or more screens of this group.
SMILES,IMP-1 inh,SUMO HTRF inh,CTSL1 counter,pCIP destab,T cell HTS,VIM-2 inh,VIM-2 inh confirm,TEM-1 counter,IMP-1 inh conf
COCC(=O)N1CCC(Oc2ccc(C(=O)NC3Cc4ccccc4C3)cc2)CC1,-1.9,1.3,-2.6,0.7,236.1,0.0,.,.,.
CC(C)n1cc(/C=C/c2cc[n+](C)cc2)c2ccccc21,12.1*,16.8,.,-601.4,.,17.6*,13.8*,6.7*,8.4*
Cc1[nH]c2ccccc2c1/C=C/c1cc[n+](C)cc1,9.0*,3.8,.,-510.8,.,10.3*,17.4*,0.0,3.0
O=C(O)c1ccc(NC(=S)Nc2ccccc2)cc1,0.6,-0.4,-2.0,6.7,189.4,-1.3,.,.,.
c1csc(-c2nn3c(-c4ccncc4)nnc3s2)c1,.,9.1,.,0.9,.,.,.,.,.
CCNc1ccc(Br)cc(C(=O)/C=C/c2c(Cl)cccc2Cl)c1=O,6.0*,15.1,-1.0,-7.7,921.0,8.3*,3.9,-0.8,-0.9
CCOc1ccc(Nc2nc(N3CCOCC3)nc(N3CCOCC3)n2)cc1,-5.3,-0.8,0.7,-7.0,61.3,-3.0,.,.,.
Nc1ccc2c3c(cccc13)C(=O)N(c1ccccc1)C2=O,37.4*,19.5,.,-780.9,.,35.0*,35.2*,47.0*,32.8*
O=C(CN1C(=O)NC2(CCCC2)C1=O)Nc1ccccc1N1CCCC1,-2.1,6.2,4.2,5.0,249.4,-1.2,.,.,.
CC1=CC2=NC(=O)/C(=C/c3coc4ccc(Cl)cc4c3=O)C(=N)N2O1,9.4*,17.6,1.5,-27.2,338.6,12.7*,7.8*,-1.9,2.4
CC(C)(C)C1C=C(Sc2ccccc2)C(=O)O1 (stereo not given),51.0*,-10.5,-3.9,8.5,199.0,8.8*,-0.6,-3.1,15.4*
COCCNc1oc(/C=C/c2ccccc2OC)nc1S(=O)(=O)c1ccccc1,-2.7,.,3.8,-15.5,359.7,-2.3,.,.,.
COc1ccc(N=Nc2nc3ccc(Br)cc3n2C)cc1,25.2*,7.5,1.6,-335.9,398.2,25.9*,-2.3,-4.9,-3.9
O=P(O)(O)COc1ccccc1P(=O)(c1ccccc1)c1ccccc1,5.3*,7.0,-0.2,6.1,330.6,11.8*,16.5*,-3.8,-4.7
O=C(Nc1cccc(C(F)(F)F)c1)C(=O)N1CCCCC1,-0.4,4.6,-0.6,-9.0,146.8,-1.1,.,.,.
CCCC(=NC(C)CC)C1=C(O)CC(c2ccccc2)CC1=O (stereo not given),-3.0,10.1,-0.5,-1.3,306.7,-0.5,.,.,.
CCn1cc(/C=C/c2cc[n+](C)cc2)c2ccccc21,13.4*,14.8,4.8,-419.2,0.0,16.1*,14.1*,8.0*,8.3*
O=C(NCCCn1ccnc1)c1cc2cc([N+](=O)[O-])ccc2oc1=O,0.9,-4.0,0.9,-10.3,208.2,2.1,.,.,.
CCN(CC)c1ccc2cc(C=O)c(=O)oc2c1,15.1*,5.8,12.9,-19.1,303.7,15.1*,16.5*,14.7*,12.1*
Cc1cc(C)cc(N2CC(O)=C(c3nc4ccccc4c(=O)[nH]3)C2=N)c1,-1.4,21.2,6.6,-9.0,272.4,1.3,.,.,.
COC1=C(Nc2ccc(OC)cc2)C(=O)c2ccccc2C1=O,1.0,34.5,-4.5,-5.6,165.6,2.2,.,.,.
COc1cc(CNCc2ccccn2)ccc1OCc1ccc(Cl)cc1Cl,-1.8,5.1,3.8,-4.4,458.7,4.0,.,.,.
C/C(=N\O)c1ccc2c3c([nH]c2c1)CCCC3,8.6*,2.1,-0.7,-4.3,110.6,22.7*,37.2*,-3.5,4.8*
COc1cc2c(cc1OC)C(NNC(=O)c1ccc(Br)o1)=NC(C)(C)C2,-2.0,-10.6,1.6,-2.9,274.2,-8.2,.,.,.
COc1ccc(C(=O)NCc2ccon2)cc1OC1CCN(C(C)C)CC1,-2.1,-9.1,-0.6,3.9,146.3,-6.1,.,.,.
SMILES,IMP-1 inh,SUMO HTRF inh,CTSL1 counter,pCIP destab,T cell HTS,VIM-2 inh,VIM-2 inh confirm,TEM-1 counter,IMP-1 inh conf
Cc1nonc1CC(=O)N1CCCC(C(=O)c2ccc(Cl)cc2)C1 (stereo not given),-2.2,2.9,-9.4,-1.9,816.7,-1.5,.,.,.
Cc1ccc(CN2CCN(/N=C/c3ccccc3)CC2)cc1,-0.9,3.2,0.3,-2.0,154.7,-2.3,.,.,.
CC(C)c1nnc(N2C(=O)C(O)=C(C(=O)c3cccs3)C2c2ccccc2)s1 (stereo not given),7.2*,9.9,.,-17.8,.,16.6*,0.2,-0.2,-1.5
O=c1ccc2c(-c3ccccc3)c3ccc(O)cc3oc-2c1,84.0*,23.2,-6.1,-317.7,373.7,81.3*,101.0*,152.2*,96.0*
N=C1/C(=C\c2coc3ccccc3c2=O)C(=O)N=C2SC=CN12,8.6*,5.3,5.8,-19.6,128.8,9.3*,16.0*,3.6*,11.6*
CCN(CC)C1=CC2=CC(=C(C#N)C#N)CCC2CC1 (stereo not given),46.5*,12.5,4.4,-375.3,255.5,36.4*,60.3*,79.2*,57.9*
Cc1nn(C)c(C)c1/C=N/N=C1\CCC2C3CCc4cc(O)ccc4C3CCC12C (stereo not given),-6.0,-9.2,4.8,-8.1,933.7,-2.4,.,.,.
NS(=O)(=O)c1ccc(NC(=O)c2cccc(N3C(=O)c4ccccc4C3=O)c2)cc1,24.9*,27.0,1.4,-0.2,236.1,9.6*,3.4,-2.0,16.6*
Cc1ccc(Cn2c(C(C)Nc3nc(-c4ccc(C)cc4)cs3)nc3cc(Cl)c(Cl)cc32)cc1 (stereo not given),29.2*,16.5,-5.4,-13.7,587.2,11.8*,11.2*,-5.7,24.8*
COc1ccc2c3c(cccc13)C(=O)CC2,15.5*,0.0,.,-37.5,188.0,17.2*,0.7,1.7*,-2.4
C=CCOc1ccc(C2C(C(=O)c3cccs3)=C(O)C(=O)N2c2nnc(C)s2)cc1 (stereo not given),12.9*,.,3.7,.,416.6,17.5*,1.8,2.6*,-0.1
CSc1cccc(Nc2ccc(S(=O)(=O)N3CCOCC3)cc2[N+](=O)[O-])c1,.,.,.,.,567.3,.,.,.,.
